We go through 30 molecules from ChEMBL document CHEMBL1255214, “Structure-based design of imidazo[1,2-a]pyrazine derivatives as selective inhibitors of Aurora-A kinase in cells” (Bioorg Med Chem Lett, 2010).

One assay has as its target T1, Aurora kinase A (Homo sapiens, UniProt O14965).
T1 sequence (O14965 whole entry): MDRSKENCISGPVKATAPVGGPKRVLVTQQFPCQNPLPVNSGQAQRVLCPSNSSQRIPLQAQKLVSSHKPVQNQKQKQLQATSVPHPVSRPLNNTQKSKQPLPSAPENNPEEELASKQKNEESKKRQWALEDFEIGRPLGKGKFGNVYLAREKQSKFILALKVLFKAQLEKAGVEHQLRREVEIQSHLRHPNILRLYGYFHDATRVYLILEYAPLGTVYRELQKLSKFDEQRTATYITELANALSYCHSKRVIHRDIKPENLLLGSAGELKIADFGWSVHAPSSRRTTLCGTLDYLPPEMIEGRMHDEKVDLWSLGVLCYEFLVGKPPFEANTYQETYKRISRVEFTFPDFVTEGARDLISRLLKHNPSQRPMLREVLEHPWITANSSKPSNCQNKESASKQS
Briefly: Inhibition of human aurora A. In outline: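 Recombinant human Aurora-A kinase; IC50 measured by either a Flashplate or a Filterplate assay. Values are means of two independent determinations, or mean (SD) where n >2; some are means of samples run in triplicate.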

Assay [1] concerns the target T2, Aurora kinase A (Homo sapiens) (UniProt O14965).
T2 sequence (whole entry): T1 sequence (O14965 whole entry)
Briefly: Inhibition of human aurora A at 10 uM. In outline: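 Recombinant human Aurora-A kinase, tested at a single concentration; percent inhibition reported as mean of samples run in triplicate.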

For a further assay, the species on record is Homo sapiens. Briefly: Selectivity ratio of IC50 for human aurora B to IC50 for human aurora A.
For the next assay, the target named is Aurora kinase B (Homo sapiens, UniProt Q96GD4). Briefly: Inhibition of human aurora B.
Chain of Aurora kinase B (Q96GD4 whole entry): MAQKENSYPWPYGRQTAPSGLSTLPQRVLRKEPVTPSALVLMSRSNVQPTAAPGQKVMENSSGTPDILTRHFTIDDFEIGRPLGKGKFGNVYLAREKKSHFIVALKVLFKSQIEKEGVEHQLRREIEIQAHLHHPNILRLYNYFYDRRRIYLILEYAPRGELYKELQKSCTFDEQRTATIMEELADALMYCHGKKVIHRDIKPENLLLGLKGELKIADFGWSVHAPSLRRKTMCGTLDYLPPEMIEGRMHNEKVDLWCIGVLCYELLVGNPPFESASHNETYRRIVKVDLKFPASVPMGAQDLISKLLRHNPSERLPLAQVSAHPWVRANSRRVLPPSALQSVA
Another assay deals with HCT-116. Briefly: Growth inhibition of human HCT116 cells. The class given is functional. The procedure, abridged:
(§1)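 MTT read-out of cell growth, with GI50 taken from the resulting data.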

For a further assay, the system named is HeLa. Kind of assay: Growth inhibition of human HeLa cells. Type of assay: functional. In outline:
as §1

The target in a further assay is T3, Aurora kinase C (Homo sapiens, UniProt Q9UQB9).
T3 sequence (Q9UQB9 whole entry): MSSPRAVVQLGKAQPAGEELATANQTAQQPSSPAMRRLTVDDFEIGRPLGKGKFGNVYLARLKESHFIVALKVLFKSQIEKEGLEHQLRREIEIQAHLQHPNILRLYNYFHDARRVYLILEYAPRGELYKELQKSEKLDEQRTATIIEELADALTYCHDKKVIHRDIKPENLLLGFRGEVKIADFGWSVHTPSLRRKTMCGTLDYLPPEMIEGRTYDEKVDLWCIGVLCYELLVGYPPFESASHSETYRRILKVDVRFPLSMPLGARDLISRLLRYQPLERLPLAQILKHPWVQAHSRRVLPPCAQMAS
Briefly: Inhibition of human aurora C. In outline:
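Recombinant human Aurora-C kinase; IC50 measured by Filterplate assay.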

As a reminder, the IC50 is the concentration that gives 50% inhibition. Higher therefore signals weaker potency in that assay. `COc1ccc(NC(=O)Nc2cccc(-c3cn4ccnc4c(Nc4ccc(OC)cc4)n3)c2)cc1` returned a concentration for half-maximal inhibition (IC50) on Aurora kinase A of 7.9 µM.
Usually inhibition stands for the drop in the measured response relative to a control, in per cent. A low value points to a response near the control. `COc1ccc(Nc2nc(-c3ccc(OC)nc3)cn3ccnc23)cc1`: in assay [1], the inhibition was found to be 30%.
At Aurora kinase A, `c1cncc(-c2cn3c(-c4cccnc4)cnc3c(Nc3ccc(N4CCOCC4)cc3)n2)c1` returned an IC50 of 4.2 µM.
As to `c1cncc(-c2cn3ccnc3c(NCCN3CCOCC3)n2)c1`, the inhibition in assay [1] turned out to be 33%.
In assay [1], `COc1ccc(Nc2nc(-c3ccc(F)nc3)cn3ccnc23)cc1` had an inhibition of 32%.
In turn, `Clc1ccc(Nc2nc(-c3cccnc3)cn3ccnc23)cc1` displayed an IC50 at Aurora kinase A of 5.5 µM.
As for `OC1CCC(Nc2nc(-c3cccnc3)cn3ccnc23)CC1` (configuration not stated), in assay [1], the inhibition came out at 32%.
Molecule `COc1ccc(Nc2nc(-c3cccc(N)c3)cn3ccnc23)cc1` displayed a half-inhibitory concentration (IC50) against Aurora kinase A of 5.48 µM.
The same measure, in the same setting: under `c1cncc(-c2cn3ccnc3c(Nc3ccc(N4CCOCC4)cc3)n2)c1` stands 2.12 µM; under `COCC(=O)Nc1cccc(-c2cn3ccnc3c(Nc3ccc(OC)cc3)n2)c1`, 7.31 µM.
For `COc1ccc(Nc2nc(-c3cnn(Cc4ccccc4)c3)cn3ccnc23)cc1`, the inhibition in assay [1] came to 38%.
Still for that read-out and setting: as for `c1cncc(-c2cn3ccnc3c(NCc3ccc(N4CCOCC4)cc3)n2)c1`, the figure is 41%.
For `CS(=O)(=O)NCc1cccc(-c2cn3c(Cl)cnc3c(Nc3ccc(N4CCOCC4)cc3)n2)c1`, the Ratio IC50 in the assay listed under Homo sapiens amounted to 70. The molecule further yielded a half-maximal inhibitory concentration (IC50) against Aurora kinase B of 10.5 µM.
As for `c1cncc(-c2cn3ccnc3c(NCc3ccc4c(c3)OCCO4)n2)c1`, in assay [1], the inhibition was determined as 35%.
The molecule `COc1ccc(Nc2nc(-c3cccc(NC(=O)Nc4ccccc4)c3)cn3ccnc23)cc1` had an IC50 at Aurora kinase A of 7.2 µM.
Same read-out and setting: as for `COc1ccc(Nc2nc(-c3cccc(NS(=O)(=O)c4cccnc4)c3)cn3ccnc23)cc1`, the figure is 4.5 µM.
In assay [1], `COc1ccc(Nc2nc(-c3cccc(NC(=O)COc4ccccc4)c3)cn3ccnc23)cc1` returned an inhibition of 22%.
As a reminder, the GI50 is the concentration giving 50% growth inhibition. A lower GI50 goes with greater sensitivity of the cells. In the case of `Cc1cnc2c(Nc3ccc(N4CCOCC4)cc3)nc(-c3cccnc3)cn12`, the GI50 in the assay with HCT-116 stood at 7.2 µM; with HeLa it was 6.5 µM. On Aurora kinase A, this molecule registered an IC50 of 0.208 µM.
On the same counts, the results for `Brc1cnc2c(Nc3ccc(N4CCOCC4)cc3)nc(-c3cccnc3)cn12` are 2.3 µM, 13.4 µM and 0.152 µM.
Consider `COc1ccc(Nc2nc(-c3ccn(C)n3)cn3ccnc23)cc1`, for which the half-maximal inhibitory concentration (IC50) against Aurora kinase A turned out to be 9.7 µM.
In assay [1], `COc1ccc(Nc2nc(-c3ccc(Cl)nc3)cn3ccnc23)cc1` yielded an inhibition of 28%.
As to `COc1ccc(Nc2nc(-c3cccnc3)cn3ccnc23)cc1`, the half-maximal inhibitory concentration (IC50) at Aurora kinase A came out at 2.9 µM.
The same measure, in the same setting: as for `c1ccc(Nc2nc(-c3cccnc3)cn3ccnc23)cc1`, the figure is 6.7 µM.
As for `COc1ccc(Nc2nc(-c3cccc(NS(=O)(=O)c4ccc(OC)cc4)c3)cn3ccnc23)cc1`, the IC50 on Aurora kinase A is 6.7 µM.
For the molecule `O=C(O)c1ccc(Nc2ncc3c(n2)-c2ccc(Cl)cc2C(c2c(F)cccc2F)=NC3)cc1`, in the assay filed under Homo sapiens, the Ratio IC50 was 90.
In turn, `CN(c1ccccc1)c1nc(-c2cccnc2)cn2ccnc12` registered an inhibition in assay [1] of 27%.
As to `O=C(Nc1ccc(Nc2nc(-c3cccnc3)cn3ccnc23)cc1)c1ccccc1`, at Aurora kinase A, the IC50 was determined as 3.75 µM.
As to `Clc1cnc2c(Nc3ccc(N4CCOCC4)cc3)nc(-c3cccnc3)cn12`, the GI50 was 3.9 µM with HCT-116 and 28 µM in the assay on HeLa. On Aurora kinase C, this molecule returned a half-maximal inhibitory concentration (IC50) of 1.95 µM.
Take `COc1ccc(Nc2nc(-c3cccc(Cl)c3)cn3ccnc23)cc1`: the inhibition in assay [1] came out at 46%.
Molecule `CC(=O)Nc1ccc(Nc2nc(-c3cccnc3)cn3ccnc23)cc1` gave an IC50 on Aurora kinase A of 2.5 µM.
